Source: ChEMBL document CHEMBL3297652, “Acantholactam and pre-neo-kauluamine, manzamine-related alkaloids from the Indonesian marine sponge Acanthostrongylophora ingens” (J Nat Prod, 2014)

Assays:
[1] = test system: HeLa; test: Cytotoxicity against human HeLa cells after 3 days by MTT assay; type: functional, cell-based; details: 72 h
Procedure, shortened: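 HeLa cells were used, following a previously reported procedure. The result was expressed as an IC50 in μM.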

[2] = Inhibition of chymotrypsin-like activity of rat liver proteasome using fluorogenic substrates for 6 hrs
Procedure, shortened: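 The chymotrypsin-like activity of the proteasome was measured by a previously reported procedure. Inhibition was expressed as an IC50 in μM.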

[3] = test system: Macrophage (Homo sapiens); test: Inhibition of cholesterol ester accumulation in human monocyte-derived macrophages at 20 uM

IC50 [2] | SMILES | IC50 [1] | inhibition at 20 µM [3]
0.34 µM | O[C@@H]1CC[C@@]23C[C@]45CN6CCCC/C=C\CC[C@](O)(C=C(c7nccc8c7[nH]c7ccccc78)[C@@H]4CC6)[C@@H]5N2CC[C@@H]1O3 | 16 µM | 91%
0.13 µM | O[C@@H]1CC[C@@]23C[C@]45CN6CCCC/C=C\CC[C@](O)(C=C(c7nccc8c7[nH]c7ccccc78)[C@@H]4CC6)[C@@H]5N2CC[C@@H]1O[C@@]12CC[C@@H](O3)[C@@H](O)CCN1[C@@H]1[C@]3(CN4CCCC/C=C\CC[C@]1(O)C=C(c1nccc5c1[nH]c1ccccc15)[C@@H]3CC4)C2 | 5.4 µM | 92%
33 µM | O=C(O)/C=C\CCCN1C(=O)C[C@]23CN4CCCC/C=C\CC[C@](O)(C=C(c5nccc6c5[nH]c5ccccc56)[C@@H]2CC4)[C@H]13 | > 50 µM | 0%

SMILES | IC50 [2] | IC50 [1] | inhibition at 20 µM [3]
O[C@]12C=C(c3nccc4c3[nH]c3ccccc34)[C@@H]3CCN(CCCC/C=C\CC1)C[C@@]31C[C@@H]3/C=C\CCCCN3[C@H]12 [MANZAMINE A] | 2 µM | 13 µM | 80%
